# Bioassay records: PubChem, several laboratories
# Calb biofilm kill: mixture kills Candida albicans biofilm cells; inhibition, % at 7.6 µM; C. albicans biofilm persisters + clotrimazole, fluorescence viability; primary screen in compound mixtures of four per well; AID 1242; 120,000 compounds, 0.02% hits;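 active = inhibition above 30.3% in the primary screen of four-compound pools, then above 30% when the compound was retested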;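 also: compounds exposed to preformed 24 h biofilms for 48 h; 0% = untreated biofilm control and 100% = clotrimazole plus chlorhexidine kill blank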
#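 System: C. albicans CAF4-2 wild-type biofilms; Medium: RPMI/MOPS medium, pH 7.0; Reagent: Clotrimazole, 50 µg/mL; Times: biofilm formation 24 h, compound exposure 48 h, 37 °C; Detection: 2-h Alamar Blue fluorescence, 535/590 nm excitation/emission; Evaluation: percent inhibition of biofilm viability.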
# ROMK mod: human ROMK K+ channel modulation, primary screen | P48048 | Tet-inducible ROMK, thallium flux fluorescence; actives lie on both sides | B-score at 10 µM | 130,000 compounds, 2% hits | AID 1918;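 active = signal ratio slope over the read window, or its plate-corrected B-score, at least 3 SD from the plate mean, either direction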;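 also: B-score of the F/F0 ratio slope over 7 to 12 s after thallium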
# Target sequence (P48048 whole entry, looked up): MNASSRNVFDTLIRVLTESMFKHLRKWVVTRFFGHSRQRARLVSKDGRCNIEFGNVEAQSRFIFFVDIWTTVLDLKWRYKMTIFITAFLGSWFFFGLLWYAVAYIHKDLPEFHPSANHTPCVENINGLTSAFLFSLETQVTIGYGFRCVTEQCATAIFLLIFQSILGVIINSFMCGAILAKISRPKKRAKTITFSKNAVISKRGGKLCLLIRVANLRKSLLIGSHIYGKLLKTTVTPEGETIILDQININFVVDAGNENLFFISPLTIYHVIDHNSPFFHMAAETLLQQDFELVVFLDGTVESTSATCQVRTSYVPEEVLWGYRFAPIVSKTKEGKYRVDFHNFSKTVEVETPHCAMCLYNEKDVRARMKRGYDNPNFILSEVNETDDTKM
# ROMK retest: human ROMK channel modulation, retest confirmation; shares compounds with ROMK mod; ROMK thallium flux, fluorescence ratio; hits give low values; normalized thallium flux (F/F0 slope) at 10 µM; 3,000 compounds, 54% hits; AID 1917;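 active = Flux at 10 µM at least 3 SD below or above vehicle control mean in one or both replicates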
# * hit, by the source's call; ? = inconclusive; nt = no result shown. The entries come from a sample that favours hits as a whole.
SMILES,Calb biofilm kill,ROMK mod,ROMK retest
CCCCCCN1Cc2ccccc2C1,nt,0.23,nt
O=C(NNC(=S)Nc1ccc(Br)cc1Cl)c1ccncc1,11,6*,0.11*
COc1ccc(NC(=S)NCCCCCC(=O)C[N+](=O)[O-])cc1,11,1.1*,0.092
CN(C)CCCNC(=O)/C(=C\C=C\c1ccccc1)NC(=O)c1ccc([N+](=O)[O-])cc1,21,nt,nt
CCc1ccc(N(CC(=O)NCc2ccc(F)cc2)C(=O)c2csnn2)cc1,-3,0.015,nt
C=CCn1c(=N)n(CC(=O)c2ccc(OC)cc2)c2ccccc21,16,0.55,nt
COc1ccc(C2C(C(=O)NCCCN3CCOCC3)c3ccccc3C(=O)N2c2ccc(OC)cc2)cc1 (configuration not stated),-6,-0.51,nt
CC(C)(C)NC(=O)CN1CCN(C(=O)CCl)CC1,4,-0.12,nt
CCc1ccc(S(=O)(=O)NC(=S)NC2CCCCC2)cc1,11,-0.14,nt
Cc1ccc(NC(=O)CN2C(=O)NC(Cc3ccccc3)C2=O)c(Br)c1 (configuration not stated),21,-0.7,nt
O=C(c1cccc(N2C(=O)c3ccccc3C2=O)c1)N1CCCCCC1,26,-0.28,nt
CCn1c(CNc2cccc(C(F)(F)F)c2)n[nH]c1=S,18,-0.0012,nt
Cc1ccc(S(=O)(=O)Nc2ccc(C(OC(=O)c3ccccc3[N+](=O)[O-])(C(F)(F)F)C(F)(F)F)cc2)cc1,14,nt,nt
O=C(N/N=C/c1sc2ccccc2c1O)c1ccccc1,17,nt,nt
COc1ccc(C(CNC(=O)c2cc3ccccc3cc2OC)N2CCCC2)cc1 (configuration not stated),nt,-3.1*,0.062*
CCN=C(NC#N)SCc1c(F)cccc1Cl,9,0.016,nt
Cc1ccc(C(=O)NNC(=S)Nc2cccc(Cl)c2Cl)cc1[N+](=O)[O-],nt,4.3*,0.091
CN(N)C(=S)Nc1ccc(F)cc1,10,nt,nt
COc1ccc(NC(=O)/C(Cl)=C(/Cl)S(=O)Cc2ccccc2Cl)cn1 (configuration not stated),19,nt,nt
O=C(CCC(=O)N(CC(=O)NC1CCCC1)Cc1cccs1)Nc1nccs1,23,-0.14,nt
Cc1cc(C)c2cc(C(=O)Nc3ccc4c(c3)OCO4)[nH]c2c1,3,-0.24,nt
O=C1OC(/C=C/c2ccc(Cl)cc2Cl)=NC/1=C\c1cccs1,10,-2.9*,0.059*
COc1ccc(N/C=C2\CCOC2=O)cc1,nt,0.047,nt
Nc1ccc(CSc2ccc(Cl)cc2)cc1,17,-0.79,nt
N#Cc1c(NCc2ccccc2)ccnc1NCc1cccnc1,nt,nt,0.073
SMILES,Calb biofilm kill,ROMK mod,ROMK retest
N=c1n(Cc2ccccc2)c2ccccc2n1CC(O)c1ccco1 (configuration not stated),nt,-2.5*,0.061*
COCCNC(=O)/C(C#N)=C/c1ccc(OCc2ccc(F)cc2)cc1,15,-0.8,nt
Cc1ccsc1/C=N/NC(=O)c1cc(-c2ccncc2)nc2ccccc12,9,4.8*,?
CCn1c(=O)c([N+](=O)[O-])c(N2CCN(Cc3ccc4c(c3)OCO4)CC2)c2ccccc21,20,nt,0.064*
O=C(O)CC(Sc1n[nH]c(=S)s1)C(=O)O (configuration not stated),-6,nt,nt
Cc1ccc(C2CC2C(=O)NNC(=S)Nc2cccc(Cl)c2)cc1 (configuration not stated),19,nt,?
CC(=O)NCc1nnc2c3ccccc3c(-c3ccccc3)nn12,6,-0.62,nt
O=C1CN(C(=O)c2cc3ccccc3oc2=O)C(c2ccc(F)cc2)c2cc(F)ccc2N1 (configuration not stated),11,4*,0.075
N#CC1=C(N)N(c2ccccc2)C(c2ccccc2)C1(C#N)C#N (configuration not stated),nt,-3*,0.055*
O=C(c1cccc(C(=O)N2CCN(c3ccccc3)CC2)c1)N1CCN(c2ccccc2)CC1,nt,-0.28,nt
COC(=O)CSC1=C(C#N)C(c2ccc(C)o2)CC(=O)N1 (configuration not stated),23,2.7*,0.077
COc1ccc2c(c1)c(C(=O)N/N=C/c1ccc(O)c(O)c1)c(C)n2C,5,-0.013,nt
COc1ccc(S(=O)(=O)N2CCOC2CNC(=O)C(=O)NCCc2c[nH]c3ccccc23)cc1C (configuration not stated),14,-1.4,nt
COc1cc(CNCc2ccccn2)ccc1OCc1ccc(Cl)cc1,27,nt,nt
CCOc1ccc(C2CC(c3c(O)c4ccccc4oc3=O)=NN2c2ccccc2)cc1OC (configuration not stated),19,-6.6*,0.028*
C#CC[N+]1(CC#Cc2cccc3ccccc23)CCOCC1,2,-0.56,nt
c1cnc2c(c1)ncc1cscc12,12,0.31,nt
O=C(Nc1ccccc1)c1ccccc1OCC(O)CN1C(=O)c2ccccc2S1(=O)=O (configuration not stated),nt,nt,0.061*
Cn1ncc(C(=O)Nc2ccc(Cl)cc2)c1C(F)(F)F,11,nt,nt
CCCCCCC(C)n1[nH]c(=O)cc1N (configuration not stated),4,nt,nt
O=C(CCl)c1ccc2c(c1)CCN2C(=O)C1CCCCC1,21,nt,nt
COc1ccc(/C=C/C(=O)NCCc2ccc(S(N)(=O)=O)cc2)cc1,18,0.85,nt
CC1(C)CC(=O)C(C=NCC2CCN(C(=O)Cc3ccccc3)CC2)=C(O)C1,14,-3.8*,0.084
CCCn1c(SCC(=O)OCc2ccccc2)nc2c1c(=O)n(C)c(=O)n2C,nt,0.49,nt
CN(C)/C=N/C(=S)Nc1ccccc1Cl,1,-0.33,nt
SMILES,Calb biofilm kill,ROMK mod,ROMK retest
O=C(O)c1ccc(NC2=C(Cl)C(=O)c3ccccc3C2=O)cc1,16,0.73,nt
O=C(CCc1ccccc1)N1CCN(c2ccc(Cl)cc2)CC1,nt,-1.4,nt
N=c1ncn(CC(O)CO)c2nc(N3CCOCC3)[nH]c12 (configuration not stated),nt,0.39,nt
Cc1ccc(C(=O)NNc2c3ccccc3nc3ccccc23)cc1,17,nt,nt
O=P(c1ccccc1)(c1ccccc1)c1nc(-c2ccccc2)oc1NCc1ccccc1,4,-1.9*,0.078
S=C(c1ccc(-c2cccc(Cl)c2)o1)N1CCCCC1,14,nt,nt
COCCCNC(=S)NC1CC2CCC(C1)N2Cc1ccccc1 (configuration not stated),25,0.84,nt
Cn1nnnc1SCCNCc1ccccc1OCc1ccc(F)cc1,6,-3.8*,0.059*
COc1ccc(C(=O)C2CCCN(Cc3cccn3-c3ccc(Cl)cn3)C2)c(OC)c1 (configuration not stated),31,-1.9,nt
COc1ccc2c(COC(=O)CCS(=O)(=O)c3ccccc3)cc(=O)oc2c1,11,-0.29,nt
CCOC(=O)CCc1nc2ccccc2[nH]1,nt,0.63,nt
CCOC(=O)c1ccc(NC(=S)NC(=O)COc2ccccc2)cc1,9,nt,nt
CCCN1C(=O)/C(=C/c2ccncc2)SC1=S,12,-2.8*,0.044*
